A selection: hits, their analogues and other compounds. The true share with any hit is near 1.6%.
LEDGF integ inh = blocks HIV-1 LEDGF/p75-dependent DNA integration; TR-FRET IN-LEDGF/p75 DNA integration, Eu/Cy5; inhibition, % at 3.7 µM; 0.64% of 370,000 active; AID 743269;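 active means inhibition above the screen-wide mean plus 3 SD, cut at about 13% in these data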;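 further: signal is the Cy5 over europium emission ratio at 671 and 618 nm; 0% = plate median of compound wells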
MBD2 DNA inh = MBD2-methylated oligo binding inhibition | Q9UBB5 | TR-FRET, MBD2 binding to methylated oligonucleotide | inhibition, % at 4.4 µM | 0.31% of 370,000 active | AID 686964; in the data active means inhibition above about 13%
UHRF1 binding = blocks human UHRF1 binding to methylated DNA; inhibition, % at 4.4 µM; 0.75% of 370,000 active; UHRF1 binding to methylated oligo, TR-FRET; AID 687016; Q96T88; in the data active means inhibition above about 21%;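 further: UHRF1 SRA domain binding a hemimethylated CpG hairpin DNA probe; 0% = median of test compound wells and 100% = reference inhibitor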
TDP2 absorb = TDP2 (human) inhibition, absorbance primary screen; O95551; recombinant TDP2, T5PNP hydrolysis, p-nitrophenol absorbance 415 nm; inhibition, % at 12.8 µM; 0.34% of 370,000 active; AID 720702;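 active means inhibition above the mean of all tested compounds plus 3 SD, set per campaign, cut at about 25% in these data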;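 further: 0% = DMSO with enzyme and 100% = buffer with substrate but no TDP2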
Target sequence (O95551 whole entry, looked up): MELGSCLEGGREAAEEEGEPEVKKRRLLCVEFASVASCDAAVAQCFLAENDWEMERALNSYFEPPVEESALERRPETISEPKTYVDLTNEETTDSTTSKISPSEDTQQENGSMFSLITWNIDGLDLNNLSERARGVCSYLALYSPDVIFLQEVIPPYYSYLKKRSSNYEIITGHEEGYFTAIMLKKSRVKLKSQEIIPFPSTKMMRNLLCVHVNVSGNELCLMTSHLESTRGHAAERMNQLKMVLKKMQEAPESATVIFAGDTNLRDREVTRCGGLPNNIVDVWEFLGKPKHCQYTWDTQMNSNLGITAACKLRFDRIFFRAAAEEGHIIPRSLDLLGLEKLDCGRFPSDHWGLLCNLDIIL
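Evaluation: % inhibition relative to enzyme-containing and enzyme-free wells. Material: recombinant human TDP2. Benchmarks: enzyme-free and DMSO wells. Timing: enzyme reaction with compound for 2 h at 37 °C. Compound dosing: 12.8 µM only. Measured by: p-Nitrophenol epi absorbance. Reagent: T5PNP substrate at 5 mM, a TopII-DNA adduct mimic. Replication: single well per compound.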
* = called active by the depositor.

SMILES	LEDGF integ inh	MBD2 DNA inh	UHRF1 binding	TDP2 absorb
CCCC(=O)Nc1ccc(NC(=O)Cc2ccccc2)cn1	1	3	-2	-7
Cc1ccc2ncccc2c1N	-5	-5	-9	1
CCOC(=O)C1CCN(C(c2cccs2)c2sc3nc(C)nn3c2O)CC1 (stereo not given)	0	4	1	-2
COCOCCn1cc(CN2CCS(=O)(=O)N(Cc3ccc(-c4ccncc4)cc3)C(CC(C)C)C2=O)nn1 (stereo not given)	1	5	24*	-4
O=C(NC1CCCC1)c1ccccc1OCc1ccccc1	2	0	39*	-6
CC(=O)N1CCN(c2ccc(NCc3ccccc3)cc2)CC1	12	-5	-1	11
O=C1C(Cl)=C(NCCc2ccccc2)C(=O)c2ccccc21	7	-18	-17	19
CC(C)n1nc(C(=O)Nc2nc3ccccc3[nH]2)c2ccccc2c1=O	-4	3	98*	2
Cc1ccc(C(=O)NCC(=O)N(C)Cc2cccc(F)c2)s1	0	2	2	5
CN(CCc1ccccc1)C(=O)c1cccc(NC(=O)Cc2cccc(NC(=O)C3CCN(C(=O)C4CC4)CC3)c2)c1	0	0	96*	-5
CCOc1cc(NC(=S)NCC2CCCO2)c(OCC)cc1NC(=O)c1ccc(OC)cc1 (stereo not given)	-4	-1	0	0
CCOc1ccc(Br)cc1/C(C)=N\NC1=NCCN1	-1	1	-3	1
CCc1ccc(O)c(N=Cc2ccccc2O)c1	3	-4	32*	4
COc1cccc2c1OC[C@@H](CO)[C@H]2N(C)C(=O)Nc1ccc(Cl)cc1Cl	-1	-2	2	2
Cc1ccc(S(=O)(=O)N2CCOCC2)cc1C(=O)OCC(=O)NC1CCS(=O)(=O)C1 (stereo not given)	-6	-3	21*	-5
CN(C)Cc1c(O)ccc2c3c(c(=O)oc12)CCCCC3	0	-2	-2	2
O=C(O)CCCC(=O)Nc1ccccc1C(=O)O	16*	1	0	1
COc1ccc(-c2nc3ccc(Cl)cn3c2Cc2ccccc2C(F)(F)F)cc1OC	8	2	1	-9
CCN(Cc1ccccc1)S(=O)(=O)c1c(N)n(C)c(=O)n(C)c1=O	3	13	30*	-7
Cc1cccc(N2C(=O)CS/C2=N\NC(=O)c2cccnc2)c1C	7	0	4	-8
Clc1ccc(-c2ccc(C=Nc3ccc(N4CCOCC4)cc3)o2)c(Cl)c1	13	0	1	11
C=CCN1CCN(C(=O)c2cc3c(s2)CCC(CC)C3)CC1 (stereo not given)	1	-1	2	-1
COc1c(C)cc(Br)cc1C(=O)Nc1ccccc1N1CCN(C(=O)c2ccccc2)CC1	-2	2	55*	-2
c1ccc(-c2noc(C3CCC3)n2)nc1	1	11	25*	10
Cc1cc2c(c(=O)n1Cc1ccccn1)C(c1ccc3c(c1)OCO3)C(C#N)=C(N)O2 (stereo not given)	-3	0	-1	-7
SMILES	LEDGF integ inh	MBD2 DNA inh	UHRF1 binding	TDP2 absorb
C/C(=N\NC(=O)CSCc1ccc([N+](=O)[O-])cc1)c1ccccc1	-7	1	30*	-6
COC(=O)c1ccccc1NC(=O)CN1C(=O)CSC1=O	0	3	0	5
O=[N+]([O-])c1ccc(Oc2ccc(S(=O)(=O)N3CCOCC3)cn2)cc1	-5	4	2	-11
Cn1c2ccccc2c2cc(/C=N/NC(=O)c3cc(O)ccc3O)ccc21	42*	6	11	11
COC(=O)c1cc(NC(=O)CN2C(=O)CSC2=O)ccc1Cl	4	8	23*	-1
Cc1nnc(SCC(=O)Nc2c(Cl)cccc2Cl)[nH]c1=O	0	6	0	-6
CC(=O)c1cc(C#N)c(N2CCOCC2)nc1C	-2	0	34*	1
CC(O)CNc1cc(N)c([N+](=O)[O-])cc1[N+](=O)[O-] (stereo not given)	1	-8	-13	2
COc1cc(-c2nnc(NC(=O)c3ccc(S(=O)(=O)N4CCOCC4)cc3)o2)cc(OC)c1OC	-2	-3	82*	5
Cc1cccc(NC(=O)COc2ccc3oc4c(c3c2)CCCC4)n1	1	1	73*	4
COc1ccc(C(=O)NC2CC2)cc1OC1CCN(Cc2ccc(F)cc2Cl)CC1	9	9	29*	7
Cc1ccccc1NC(=O)CN1C(=O)S/C(=C\c2ccc(-c3cc(C(=O)O)ccc3C)o2)C1=O	-1	7	19	2
COc1ccc(-n2nc(C(=O)NCc3ccco3)c3c4ccccc4n(C)c3c2=O)cc1	-4	-2	31*	-1
CCCCn1c(N)c(N(CCOC)C(=O)CSCc2ccccc2C)c(=O)[nH]c1=O	7	13	33*	8
COc1ccc(F)cc1S(=O)(=O)NCC(=O)NCc1cc(=O)n(C)c(=O)n1C	2	2	1	9
COc1ccccc1NC(=O)N1CCCC1	-3	3	5	-5
O=C(NC1CCC1)O[C@H]1CC[C@@]23CCCN2C(=O)CCC[C@H]3C1	2	-3	-2	-6
Cc1cc(NC(=O)CN(C)C)c([N+](=O)[O-])cc1C	-4	1	42*	0
COc1ccc(NC(=O)c2c[nH]n3c(=O)cc(C4CCN(C(=O)OC(C)(C)C)CC4)nc23)cc1Cl	1	7	39*	-8
O=C1C(O)=CC(=C(c2ccccc2)c2ccccc2)c2ccccc21	11	-1	-3	26*
CCc1noc(C)c1C(=O)NNC(=O)c1nn(C)c(=O)c2ccccc12	-5	2	30*	9
COc1ccc(S(=O)(=O)/N=C2\C=C(Nc3ccc(O)cc3)C(=O)c3ccccc32)cc1	65*	-6	0	67*
CC(OC(=O)c1cccc(S(=O)(=O)Nc2cccc(C(F)(F)F)c2)c1)C(=O)Nc1ccc2c(c1)OCCO2 (stereo not given)	-3	-2	-2	9
Cc1ccc(S(=O)(=O)N2CCN(C(=O)COC(=O)CCc3ccccc3)CC2)c(C)c1	-3	7	13	8
CCCC(=O)Nc1cc(S(=O)(=O)N2CCCCC2)ccc1N1CCOCC1	4	4	21*	-25
SMILES	LEDGF integ inh	MBD2 DNA inh	UHRF1 binding	TDP2 absorb
Cc1ccc([N+](=O)[O-])cc1NC(=O)/C=C/C(=O)O	-9	-6	40*	5
O=c1oc(-c2ccccc2)cc(Cl)c1Cl	0	2	-4	27*
CCOc1cccc2c1OC1(C)CC2NC(=O)N1c1ccc(OC)cc1 (stereo not given)	1	2	-1	6
CCOc1cc(NC(=O)c2ccco2)c(OCC)cc1NC(=O)CCc1ccccc1OC	15*	0	-1	7
CCOC(=O)C1NN=C(C(=O)c2ccc(C)cc2)C1c1ccc(C)cc1 (stereo not given)	0	1	3	-3
CC(=O)Nc1ccccc1OCC(=O)NC(C)c1ccccc1 (stereo not given)	-1	2	22*	5

Compound activity (PubChem BioAssay)
